Measurements as given in ChEMBL document CHEMBL4613314, “Exploring the Implication of DDX3X in DENV Infection: Discovery of the First-in-Class DDX3X Fluorescent Inhibitor” (ACS Med Chem Lett, 2020).
Activity calls are given as the source filed them. The rule behind the calls is not given here.

How the values were obtained:
dengue virus type 2 [1] = experiment: Antiviral activity against Dengue virus serotype 2 New Guinea C infected at 50 TCID50 in human HuH7 cells assessed as inhibition of viral replication and 72 hrs later re-infected pre-seeded HuH7 cells with viral supernatant collected from previous infected and measured after 72 hrs by immunodetection assay; assay type: functional, organism-based; conditions: Huh-7, 72 h
Summary of the method: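 Huh-7 cells infected with 50 TCID50 DENV-2 in presence of serial compound dilutions; after 72 h supernatants used to infect preseeded Huh-7 cells for a second infection cycle; replication read after further 72 h by immunoenzymatic assay with monoclonal antibody to conserved viral E antigen region. IC50 from at least two experiments, mean ± SD.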

dengue virus type 2 [2] = experiment: Antiviral activity against Dengue virus serotype 2 New Guinea C infected at 100 TCID50 in human HuH7 cells assessed as reduction of NS5 positive cells at 20 uM measured at 48 to 72 hrs post-infection by Alexa fluor 488 dye based confocal microscopy; assay type: functional, organism-based; conditions: Huh-7
Summary of the method: (§1)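 DENV-2-infected Huh-7 cells (100 TCID50) treated with fluorescent inhibitor at 20 μM; immunostained for DDX3X or NS5 and examined by confocal microscopy over time up to 72 h p.i.; viable cell number and NS5-positive cell number scored.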

dengue virus type 2 [3] = experiment: Antiviral activity against Dengue virus serotype 2 New Guinea C infected at 100 TCID50 in human HuH7 cells assessed as increase in viable cells at 20 uM measured at 48 to 72 hrs post-infection by Alexa fluor 488 dye based confocal microscopy; assay type: functional, organism-based; conditions: Huh-7; summary of the method: as §1
[4] = target: T1, ATP-dependent RNA helicase DDX3X (Homo sapiens, UniProt O00571); experiment: Induction of DDX3X recruitment in human HuH7 cells infected with 100 TCID50 of Dengue virus serotype 2 New Guinea C assessed as colocalization of DDX3X in perinuclear region at 20 uM measured at 6 to 24 hrs post-infection by Alexa fluor 488 dye based confocal microscopy; assay type: cell-based; conditions: Huh-7
Summary of the method: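 Huh-7 cells infected with DENV-2 at 100 TCID50, treated with fluorescent inhibitor at 20 μM; fixed at 0, 6, 12 and 24 h p.i., permeabilized, immunostained for DDX3 or NS5 (Alexa Fluor 568 secondary) and examined by confocal microscopy for colocalization with the probe.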
Target sequence in this assay (O00571 2-662 limits assumed): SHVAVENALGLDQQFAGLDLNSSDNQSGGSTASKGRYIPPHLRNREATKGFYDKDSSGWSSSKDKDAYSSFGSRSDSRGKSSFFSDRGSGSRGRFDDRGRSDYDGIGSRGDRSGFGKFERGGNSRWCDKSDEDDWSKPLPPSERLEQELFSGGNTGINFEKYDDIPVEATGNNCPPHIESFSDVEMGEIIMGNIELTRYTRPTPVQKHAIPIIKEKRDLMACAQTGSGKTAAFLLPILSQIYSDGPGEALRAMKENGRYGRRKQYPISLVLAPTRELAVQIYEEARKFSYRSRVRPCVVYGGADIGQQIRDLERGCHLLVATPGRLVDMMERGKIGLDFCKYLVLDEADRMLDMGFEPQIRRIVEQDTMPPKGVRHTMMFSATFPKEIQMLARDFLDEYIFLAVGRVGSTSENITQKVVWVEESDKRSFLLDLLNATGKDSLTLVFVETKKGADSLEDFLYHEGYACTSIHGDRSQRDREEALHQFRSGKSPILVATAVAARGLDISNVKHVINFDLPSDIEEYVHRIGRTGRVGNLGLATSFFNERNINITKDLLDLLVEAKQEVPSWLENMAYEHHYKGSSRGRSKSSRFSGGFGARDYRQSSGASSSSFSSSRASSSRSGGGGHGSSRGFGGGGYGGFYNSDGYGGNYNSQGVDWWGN

[5] = target: T1, ATP-dependent RNA helicase DDX3X; experiment: Induction of DDX3X recruitment in human HuH7 cells infected with 100 TCID50 of Dengue virus serotype 2 New Guinea C assessed as increase in DDX3X expression in perinuclear region at 20 uM measured at 48 to 72 hrs post-infection by Alexa fluor 488 dye based confocal microscopy; assay type: cell-based; conditions: Huh-7; summary of the method: as §1
Target sequence in this assay (O00571 2-662 limits assumed): as above

[6] = Cytotoxicity against human HuH7 cells assessed as reduction in cell viability by measuring ATP level measured after 72 hrs by CellTiter-Glo luminescent assay; assay type: cell-based, Huh-7
Summary of the method: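 Huh-7 cells; viable cell number determined from cellular ATP content by CellTiter-Glo 2.0 luminescence; CC50 derived.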

dengue virus type 2 [7] = experiment: Antiviral activity against Dengue virus serotype 2 New Guinea C infected at 100 TCID50 in human HuH7 cells assessed as cytoplasmic localization of NS5 followed by movement to nucleus at 20 uM measured at 6 hrs post-infection by […]; assay type: functional, organism-based; conditions: Huh-7
[8] = target: T1, ATP-dependent RNA helicase DDX3X; experiment: Inhibition of recombinant full length human His-tagged DDX3X expressed in Escherichia coli using dsRNA as substrate measured after 40 mins in presence of ATP by FRET assay
Target sequence in this assay (O00571 whole entry): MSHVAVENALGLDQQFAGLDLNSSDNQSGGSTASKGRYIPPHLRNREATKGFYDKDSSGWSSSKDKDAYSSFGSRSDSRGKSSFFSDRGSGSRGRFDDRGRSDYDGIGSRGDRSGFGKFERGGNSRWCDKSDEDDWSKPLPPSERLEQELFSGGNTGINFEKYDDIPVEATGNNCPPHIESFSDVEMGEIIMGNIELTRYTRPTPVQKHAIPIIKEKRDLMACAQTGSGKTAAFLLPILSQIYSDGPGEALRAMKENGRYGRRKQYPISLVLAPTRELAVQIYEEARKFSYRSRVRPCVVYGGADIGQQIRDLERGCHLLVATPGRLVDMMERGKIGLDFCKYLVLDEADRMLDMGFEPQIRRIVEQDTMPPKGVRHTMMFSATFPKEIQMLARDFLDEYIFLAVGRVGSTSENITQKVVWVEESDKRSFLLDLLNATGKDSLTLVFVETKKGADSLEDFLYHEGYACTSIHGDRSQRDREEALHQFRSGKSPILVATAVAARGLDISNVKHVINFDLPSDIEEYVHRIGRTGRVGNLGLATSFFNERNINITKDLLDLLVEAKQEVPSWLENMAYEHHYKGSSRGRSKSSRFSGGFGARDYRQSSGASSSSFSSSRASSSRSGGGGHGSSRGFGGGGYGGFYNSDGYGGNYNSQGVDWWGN

in vitro = conditions: human
dengue virus type 2 [9] = experiment: Antiviral activity against Dengue virus serotype 2 New Guinea C infected at 100 TCID50 in human HuH7 cells assessed as reduction in number of NS3 positive cells at 0.1 to 20 uM measured up to 24 hrs by Alexa fluor 488 dye based confocal microscopy; assay type: functional, organism-based; conditions: Huh-7
dengue virus type 2 [10] = experiment: Antiviral activity against Dengue virus serotype 2 New Guinea C infected at 100 TCID50 in human HuH7 cells assessed as cytopathic effect by measuring increase in viable cells at 0.1 to 20 uM measured up to 24 hrs by Alexa fluor 488 based confocal microscopy; assay type: functional, organism-based; conditions: Huh-7
dengue virus type 2 [11] = experiment: Antiviral activity against Dengue virus serotype 2 New Guinea C infected at 100 TCID50 in human HuH7 cells assessed as reduction in number of NS5 positive cells at 0.1 to 20 uM measured up to 24 hrs by Alexa fluor 488 dye based confocal microscopy; assay type: functional, organism-based; conditions: Huh-7
dengue virus type 2 [12] = experiment: Antiviral activity against Dengue virus serotype 2 New Guinea C infected at 100 TCID50 in human HuH7 cells assessed as reduction in number of dsRNA positive cells at 0.1 to 20 uM measured up to 24 hrs by Alexa fluor 488 dye based confocal microscopy; assay type: functional, organism-based; conditions: Huh-7

For `O=C1OC2(c3ccc(O)cc3Oc3cc(O)ccc32)c2cc(NC(=S)NCCOCc3cn(-c4cccc(S(=O)(=O)Nc5ccccc5C(F)(F)F)c4)nn3)ccc21`, the IC50 (dengue virus type 2 [1]) was 28.2 µM, the Activity (dengue virus type 2 [2]) was “Active” and the Activity (dengue virus type 2 [3]) was “Active”. The Activity [4] was “Active”, the Activity [5] was “Active” and the CC50 at 72 h [6] was 140 µM. The Activity (dengue virus type 2 [7]) was “Active”.

Molecule `CCOCc1cn(-c2cccc(S(=O)(=O)Nc3ccccc3N3CCOCC3)c2)nn1` has an IC50 [8] of 0.06 µM, an IC50 (dengue virus type 2 [1]) of 5.3 µM and a CC50 at 72 h [6] of 100 µM. It also gave a selectivity ratio at 72 h (in vitro; HuH7 cells) of 18.9.

With `CCCCc1cn(-c2cccc(S(=O)(=O)Nc3ccccc3OC)c2)nn1` the IC50 [8] was 0.18 µM, the IC50 (dengue virus type 2 [1]) was 6.3 µM and the CC50 at 72 h [6] was 79 µM.

Work on `CC(=O)CCc1cn(-c2ccc(NC(=O)Nc3cccc(F)c3)cc2)nn1` yielded an IC50 [8] of 2.4 µM, an IC50 (dengue virus type 2 [1]) of 0.3 µM and a CC50 at 72 h [6] of 20 µM. The selectivity ratio at 72 h (in vitro; HuH7 cells) was 64.7.

`CCCCc1cn(-c2cccc(S(=O)(=O)Nc3cccc4cnccc34)c2)nn1` gave an IC50 [8] of 0.12 µM, an IC50 (dengue virus type 2 [1]) of 2.3 µM and a CC50 at 72 h [6] of 30 µM.

With `CCOCc1cn(-c2cccc(S(=O)(=O)Nc3ccccc3C(F)(F)F)c2)nn1` the Activity (dengue virus type 2 [9]) was “Active”, the IC50 (dengue virus type 2 [1]) was 2.6 µM and the Activity (dengue virus type 2 [10]) was “Active”. The Activity (dengue virus type 2 [11]) was “Active”, the Activity (dengue virus type 2 [12]) was “Active” and the CC50 at 72 h [6] was 150 µM.

For `CCCCc1cn(-c2ccc(NC(=O)Nc3ccccc3C)cc2)nn1`, the IC50 (dengue virus type 2 [1]) was 2.55 µM.

`CCCCc1cn(-c2cccc(S(=O)(=O)Nc3ccccc3C(F)(F)F)c2)nn1` showed an IC50 (dengue virus type 2 [1]) of 6.1 µM, a CC50 at 72 h [6] of 18 µM and a selectivity ratio at 72 h (in vitro; HuH7 cells) of 3.

`CCCCc1cn(-c2ccc(NC(=O)Nc3cccc(F)c3)cc2)nn1` gave an IC50 [8] of 0.6 µM, an IC50 (dengue virus type 2 [1]) of 10.5 µM and a CC50 at 72 h [6] of 200 µM. The selectivity ratio at 72 h (in vitro; HuH7 cells) was 19.

With `COc1cc(NC(=O)Nc2ccccc2C(F)(F)F)ccc1-n1cc(CCC(C)C)nn1` the IC50 [8] was 0.3 µM.

With `CCCCc1cn(-c2cccc(S(=O)(=O)Nc3ccccc3O)c2)nn1` the IC50 [8] was 0.4 µM, the IC50 (dengue virus type 2 [1]) was 1.6 µM and the CC50 at 72 h [6] was 150 µM.

For `CC(C)OC(=O)[C@H](C)N[P@](=O)(OC[C@H]1O[C@@H](n2ccc(=O)[nH]c2=O)[C@](C)(F)[C@@H]1O)Oc1ccccc1` [SOFOSBUVIR], the IC50 (dengue virus type 2 [1]) was 3.8 µM, the CC50 at 72 h [6] was 200 µM and the selectivity ratio at 72 h (in vitro; HuH7 cells) was 52.6.

With `CCCCc1cn(-c2ccc(NC(=O)Nc3ccccc3NS(C)(=O)=O)cc2)nn1` the IC50 [8] was 0.06 µM, the IC50 (dengue virus type 2 [1]) was 2.5 µM and the CC50 at 72 h [6] was 35 µM. For the same molecule, the selectivity ratio at 72 h (in vitro; HuH7 cells) was 14.

In the case of `Cc1ccccc1NC(=O)Nc1ccc(-n2cc(CCC(C)C)nn2)cc1`, the IC50 [8] is reported as 0.17 µM, the IC50 (dengue virus type 2 [1]) is reported as 1.4 µM and the CC50 at 72 h [6] is reported as 170 µM. It also gave a selectivity ratio at 72 h (in vitro; HuH7 cells) of 121.

Molecule `COc1cc(-n2cc(CCC(C)C)nn2)ccc1NC(=O)Nc1ccccc1C(F)(F)F` has an IC50 [8] of 1.05 µM.

Molecule `CCCC(C)C(F)c1cn(-c2ccc(NC(=O)Nc3ccccc3C(F)(F)F)cc2)nn1` (stereo not given) has an IC50 [8] of 1.05 µM.

In the case of `NC(=O)c1ncn([C@@H]2O[C@H](CO)[C@@H](O)[C@H]2O)n1` [RIBAVIRIN], the IC50 (dengue virus type 2 [1]) is reported as 4 µM, the CC50 at 72 h [6] is reported as 100 µM and the selectivity ratio at 72 h (in vitro) is reported as 25.

`CC(C)CCc1cn(-c2ccc(NC(=O)Nc3ccccc3F)cc2)nn1` gave an IC50 (dengue virus type 2 [1]) of 0.9 µM, a CC50 at 72 h [6] of 200 µM and a selectivity ratio at 72 h (in vitro; HuH7 cells) of 222.

With `CC(C)CCc1cn(-c2ccc(NC(=O)Nc3ccc(F)cc3)cc2)nn1` the IC50 [8] was 1.9 µM.

`CC(C)CCc1cn(-c2ccc(NC(=O)Nc3cccc(F)c3)cc2)nn1` showed an IC50 (dengue virus type 2 [1]) of 2.5 µM, a CC50 at 72 h [6] of 200 µM and a selectivity ratio at 72 h (in vitro; HuH7 cells) of 80.

`CCOCc1cn(-c2cccc(S(=O)(=O)Nc3cccc(C(=O)O)c3)c2)nn1` showed an IC50 (dengue virus type 2 [1]) greater than 7 µM and a CC50 at 72 h [6] of 7 µM.

For `CCOCc1cn(-c2ccc(NC(=O)Nc3cccc(F)c3)cc2)nn1`, the IC50 [8] was 21.2 µM, the IC50 (dengue virus type 2 [1]) was greater than 145 µM and the CC50 at 72 h [6] was 145 µM.

Molecule `CCOCc1cn(-c2cccc(S(=O)(=O)Nc3cccc(C(=O)OCC)c3)c2)nn1` has an IC50 [8] of 0.005 µM, an IC50 (dengue virus type 2 [1]) of 4.3 µM and a CC50 at 72 h [6] of 100 µM. The selectivity ratio at 72 h (in vitro; HuH7 cells) was 23.2.

Molecule `CCOCc1cn(-c2cccc(S(=O)(=O)Nc3ccccc3NS(C)(=O)=O)c2)nn1` has an IC50 [8] of 0.08 µM, an IC50 (dengue virus type 2 [1]) of 8.3 µM and a CC50 at 72 h [6] of 87 µM. For the same molecule, the selectivity ratio at 72 h (in vitro; HuH7 cells) was 10.5.

In the case of `CCCCCCc1cn(-c2ccc(NC(=O)Nc3ccccc3C(F)(F)F)cc2)nn1`, the IC50 [8] is reported as 0.3 µM, the IC50 (dengue virus type 2 [1]) is reported as 2.7 µM and the CC50 at 72 h [6] is reported as 170 µM. The selectivity ratio at 72 h (in vitro; HuH7 cells) was 62.9.

Molecule `O=C(Nc1ccc(-n2cc(CF)nn2)cc1)Nc1ccccc1C(F)(F)F` has an IC50 [8] of 2.2 µM.
